Efflux pump inh: antifungal efflux pump inhibition, Nile Red retention | AID 485275 | S. cerevisiae Candida pump triplex | inhibition, % at 10 µM | 330,000 tested, 0.44% active;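 active means plate passing quality check with inhibition over a set limit, or well fluorescence over plate mean plus 4 SD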;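 further: Nile Red retained in pooled yeast measured as flow cytometry median fluorescence; higher means more Nile Red kept so more efflux inhibition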
sPLA2-III inh: Inhibits HGIII-sPLA2 liposome hydrolysis, primary screen; QFRET BODIPY PC-A2 liposome hydrolysis, fluorescence; inhibition, % at 12.2 µM; 370,000 tested, 0.56% active; AID 743126;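 active means inhibition above mean plus 3 SD of compounds lying within the high and low control bounds, cut at about 19% in these data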
Target sequence (Q9NZ20 whole entry, looked up): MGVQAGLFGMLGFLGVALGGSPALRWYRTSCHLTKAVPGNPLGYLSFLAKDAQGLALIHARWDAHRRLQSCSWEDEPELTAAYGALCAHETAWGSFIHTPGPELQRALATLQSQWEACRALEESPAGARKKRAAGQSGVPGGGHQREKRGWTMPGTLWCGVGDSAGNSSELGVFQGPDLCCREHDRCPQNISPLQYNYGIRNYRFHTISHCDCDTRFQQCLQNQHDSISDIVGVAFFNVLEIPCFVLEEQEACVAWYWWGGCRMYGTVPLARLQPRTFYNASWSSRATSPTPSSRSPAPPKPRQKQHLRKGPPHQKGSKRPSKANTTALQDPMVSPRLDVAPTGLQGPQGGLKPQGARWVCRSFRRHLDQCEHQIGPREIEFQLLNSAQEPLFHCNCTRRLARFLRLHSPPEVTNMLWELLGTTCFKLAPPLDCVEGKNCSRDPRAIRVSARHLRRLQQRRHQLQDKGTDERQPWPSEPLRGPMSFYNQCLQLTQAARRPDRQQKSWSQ
MT1-MMP act inh: blocks activation of human MT1-MMP; P50281; HT1080 RFP-PRO-GFP cells, GFP/RFP ratio fluorescence, overnight; percent of plate control window, DMSO zero; GFP/RFP ratio change, % at 20 µM; 360,000 tested, 0.061% active;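 active means GFP/RFP ratio change of at least 30% with cell ATP level not reduced by more than half and red fluorescence within 50% of control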
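Material – HT1080 RFP-PRO-GFP cells · Control set – DMSO wells and RFP-L50D-GFP cells · Incubation – overnight cell settling, then overnight compound exposure, 37 °C, 5% CO2 · Compound dosing – single-point 20 µM compound, 1% DMSO · Read-out – GFP/RFP fluorescence ratio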
TAG inh: reduces triacylglycerol accumulation in H9c2 cells; Nile Red lipid (TAG) fluorescence; cells loaded with 200 µM oleic acid; inhibition, % at 12.5 µM; 230,000 tested, 0.66% active; AID 651582;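 active means pattern-corrected inhibition of lipid staining of at least 50% with the nuclear-stain viability signal not falling by more than 50%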
sPLA2 confirm: human GIII-sPLA2 inhibition, confirmation; shares compounds with sPLA2-III inh; recombinant hGIII-sPLA2, BODIPY PC-A2 QFRET fluorescence; inhibition, % at 12.2 µM; 2,000 tested, 34% active; AID 743280;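 active means mean inhibition across triplicates above the hit cutoff set in the earlier primary screen, cut at about 19% in these data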
535nm interf: 535nm fluorescence interference, HGIII-sPLA2 counter-screen; shares compounds with sPLA2-III inh; BODIPY FL product fluorescence interference, QFRET; inhibition, % at 12.2 µM; 2,000 tested, 8.5% active;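 active means average inhibition above the solvent-only control mean plus 3 SD, cut at about 6% in these data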
535nm interf DR: counter-screen for HGIII-sPLA2 inhibitors: 535nm fluorescence interference, dose response; shares compounds with sPLA2-III inh; BODIPY FL product fluorescence interference, cell-free; IC50, µM; 240 tested, under 10 active; AID 743455;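 active means IC50 at or below 10 µM; inactive means IC50 above 10 µM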
Hits are given with their value; i = inactive; nt = no result shown. Rows were chosen to be rich in hits. Some 1.3% of all compounds tested hit in one or more screens of this group.

SMILES	Efflux pump inh	sPLA2-III inh	MT1-MMP act inh	TAG inh	sPLA2 confirm	535nm interf	others
Clc1ccccc1/C=N/NC1=Nc2cccc3cccc1c23	i	i	i	nt	nt	nt
O=C(Nc1cccs1)Nc1c(F)c(F)cc(F)c1F	i	21	i	nt	i	i
C=CCNC(=S)NNC(=O)c1cccn(Cc2ccc(Cl)c(Cl)c2)c1=O	i	25	i	i	31	i	535nm interf DR=i
COc1cc(CC(NC(C)=O)C(=O)NC2CCN(c3c(Cc4ccccc4)c(C)nc4ncnn34)CC2)cc(OC)c1 (configuration not stated)	i	22	i	nt	i	i
COc1ccc2ccccc2c1C=NNC(=O)CN1CCN(Cc2ccccc2)CC1	nt	i	nt	nt	nt	nt
COC(=O)[C@]12C[C@H](CC(=O)NCCc3ccccc3OC)C(=O)N(CCC3=CCCCC3)C1=C[C@H](C(C)C)O[C@@H]2C1CC1	nt	i	nt	nt	nt	nt
CCOc1cc(NC(=S)NCc2ccco2)c(OCC)cc1NC(=O)CC(C)C	i	20	i	nt	i	i
O=c1c2c3c(sc2nc(N2CCNCC2)n1CCc1ccccc1)CCCCC3	i	20	i	i	i	i
CCCCC(=O)Nc1c2c(nn1-c1cccc(C)c1C)CS(=O)(=O)C2	i	20	i	nt	i	i
O=S(=O)(Nc1cc(Cl)cc(Cl)c1)N1CCOCC1	i	i	i	nt	nt	nt
N#CCC[C@H]1CC[C@]2(CCCN(C(=O)c3ccccc3)C2)O1	nt	19	nt	nt	i	i
CCOc1ccc(NC(=O)NNC(=O)c2ccc3ccccc3c2O)cc1	i	21	i	i	24	i
CN1C(=O)C2(c3ccccc31)c1c(oc3ccccc3c1=O)C(=O)N2CCCO (configuration not stated)	i	21	i	i	i	i
O=C(N/N=C/c1ccncc1)c1cc2ccccc2cc1O	i	i	i	i	nt	nt
CCn1c(CN2CCOCC2)nnc1SCC(=O)Nc1cccc(C)c1	i	i	i	i	nt	nt
CCOc1ccc(NC(=O)COC(=O)C23CC4CC(CC(C4)C2)C3)c([N+](=O)[O-])c1	i	21	i	nt	i	i
C[C@@H]1CN([C@H](C)CO)C(=O)CCCn2nncc2CO[C@@H]1CN(C)C(=O)c1ccccc1	nt	21	i	i	i	i
COc1ccc(CN2C[C@@H](CO)O[C@@H](n3cnc4c(N5CCOCC5)ncnc43)C2)cc1	nt	20	i	i	i	i
CCOc1ccccc1Nc1cc2n(c(=O)n1)CCc1cc(OC)c(OC)cc1-2	i	82	i	nt	i	i
O=C1C2C3CC(C(Br)C3Br)C2C(=O)N1c1nccs1 (configuration not stated)	i	i	i	i	nt	nt
S=c1[nH]nc2ccc3ccccc3n12	nt	26	i	nt	23	i
CC(c1ccccc1)n1c(-c2ccccc2F)n[nH]c1=S (configuration not stated)	i	24	i	i	i	i
Oc1ccccc1/C=N/NC(=S)NC1CC2CCC1C2 (configuration not stated)	i	28	i	i	i	7.3
OCCN1CCN(c2ncnc3sc(-c4ccccc4)cc23)CC1	i	i	i	i	nt	nt
CCOc1ccccc1C(=O)NN1C(=O)C2CCCCC2C1=O (configuration not stated)	i	22	i	i	i	i
SMILES	Efflux pump inh	sPLA2-III inh	MT1-MMP act inh	TAG inh	sPLA2 confirm	535nm interf	others
Cc1ccc2c(c1)C(=O)C(=O)N2CCOc1ccccc1	i	25	i	i	i	i
CCCCCCN(C(=O)CCCN1C(=O)NC(c2ccc(-c3ccccc3)cc2)C(C(=O)OCc2ccccc2)=C1C)C(C)C(=O)NCCCC (configuration not stated)	i	i	i	i	nt	nt
COC(CNC(=O)CCc1c(C)nc2c(c(C)nn2-c2ccc(C)cc2)c1C)OC	i	i	i	nt	nt	nt
O=C(N/N=C/c1ccncc1)c1cc([N+](=O)[O-])cc([N+](=O)[O-])c1O	i	20	i	i	i	i
COc1ccc(/C=N/NC(N)=S)cc1	i	21	i	i	i	i
O=C(CCN1C(=O)/C(=C/c2ccccc2Cl)SC1=S)NNC(=O)c1ccccc1O	i	20	i	nt	30	i	535nm interf DR=i
O=C(CSc1nc2ccccc2n1CCc1ccccc1)N1CCOCC1	i	i	i	nt	nt	nt
COc1ccc(OC)c(NC(=O)Cc2coc3ccc4ccccc4c23)c1	i	i	i	i	nt	nt
COc1ccccc1Cn1c(=S)[nH]c2cc(C(=O)NCCCN3CCOCC3)ccc2c1=O	i	20	i	nt	i	i
Cc1ncc([N+](=O)[O-])n1CC(=O)N/N=C/c1ccccc1F	i	i	i	i	nt	nt
Cc1cc([N+](=O)[O-])nn1CCCC(=O)Nc1cc(Cl)ccc1Cl	i	i	i	i	nt	nt
Cc1cccc(-c2cccc3c4c([nH]c23)[C@@H]2C[C@H](N(C)C(=O)c3ccco3)[C@H]([C@H](C)O)CN2CC4)c1	nt	i	nt	nt	nt	nt
O=[N+]([O-])c1cc(S(=O)(=O)Nc2ccc(Cl)cc2)ccc1N/N=C/c1ccncc1	i	i	i	i	nt	nt
C[C@@H]1CN([C@@H](C)CO)C(=O)CCCn2nncc2CO[C@@H]1CN(C)C(=O)c1ccccc1	nt	i	i	i	nt	nt
CC1=CC[C@@]23CCCN2C(=O)CCC[C@H]3C1	i	i	i	i	nt	nt
CC(=O)Oc1ccccc1/C=C/c1ccc2ccccc2[n+]1C	i	i	i	nt	nt	nt
CCOC(=O)C(=NC(C)CC)NNc1cccc(C(F)(F)F)c1 (configuration not stated)	i	24	i	nt	35	i	535nm interf DR=i
CC1=C(C(=O)Nc2ccccc2C)C(c2ccc(C)o2)NC(=S)N1 (configuration not stated)	i	20	i	i	22	i
O=C(Nc1ccc(-c2n[nH]c(=S)o2)cc1)c1ccccc1	i	i	i	nt	nt	nt
Cc1nn(C)c(-c2n[nH]c(=S)n2-c2ccccc2)c1Cl	i	26	i	i	24	i
O=C1S/C(=C\C=C\c2ccco2)C(=O)N1c1ccccc1	i	28	i	nt	i	i
Cc1ccc(O)c(N=Cc2cc(Cc3ccccc3)cc([N+](=O)[O-])c2O)c1	nt	25	i	nt	23	7.8
CCOC(=O)C(=NC1CCCCC1)NNc1cccc(C(F)(F)F)c1	i	i	i	i	nt	nt
O=C(CNc1ccc2ccccc2c1)N/N=C/c1ccncc1	i	20	i	nt	i	i
Cc1ccc(/C=N/n2c(-c3ccco3)n[nH]c2=S)cc1	i	22	i	i	i	i
SMILES	Efflux pump inh	sPLA2-III inh	MT1-MMP act inh	TAG inh	sPLA2 confirm	535nm interf	others
O=C(c1ccc(N2CCC3(CC2)OCCO3)c([N+](=O)[O-])c1)N1CCOCC1	i	i	i	i	nt	nt
CCS(=O)(=O)Nc1ccc2c(c1)C(=O)N(C)[C@@H]1CC[C@H](CC(=O)N[C@@H]3CCN(Cc4ccccc4)C3)O[C@H]1CO2	nt	20	nt	nt	i	i
O=c1c2c3c(sc2nc(NCCO)n1CCc1ccccc1)CCCCC3	i	i	i	nt	nt	nt
COc1ccc(Cl)cc1C(=O)OCC(=O)NCCNC(=O)COC(=O)c1cc(Cl)ccc1OC	i	i	i	i	nt	nt
Cc1ccc(NS(=O)(=O)c2ccc(OCC(N)=O)cc2)cc1	i	i	i	i	nt	nt
Cc1cccc(-n2c3nc(=O)[nH]c(=O)c-3cc3cc([N+](=O)[O-])ccc32)c1	i	25	i	nt	20	6.6
